Data: ChEMBL document CHEMBL1147875, “Novel 1-oxyl-2-substitutedphenyl-4,4,5,5-tetramethylimidazolines: synthesis, selectively analgesic action, and QSAR analysis” (2007)

Tests used:
[1] = test system: Mus musculus; experiment: Analgesic activity in ICR mouse assessed as pain threshold variation at 0.13 mmol/kg, ip after 30 mins by tail flick test; assay type: functional
How it was run: (§1)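 Male ICR mice (25 2 g), 12/12 light/dark cycle, 21 2 °C, acclimated one day. Single ip injection in 0.2 ml saline with 0.01 ml DMSO and 0.02 ml Tween 80. Tail-flick pain threshold measured before dosing (BPT) and at 30 min intervals for 150 min. PTV = (post-dose threshold − BPT)/BPT, averaged per animal. Saline controls; ANOVA, p < 0.05.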

[2] = test system: Mus musculus; experiment: Analgesic activity in ICR mouse assessed as pain threshold variation at 0.13 mmol/kg, ip after 60 mins by tail flick test; assay type: functional; how it was run: as §1
[3] = test system: Mus musculus; experiment: Analgesic activity in ICR mouse assessed as pain threshold variation at 0.13 mmol/kg, ip after 90 mins by tail flick test; assay type: functional; how it was run: as §1
[4] = test system: Mus musculus; experiment: Analgesic activity in ICR mouse assessed as pain threshold variation at 0.13 mmol/kg, ip after 120 mins by tail flick test; assay type: functional; how it was run: as §1
[5] = test system: Mus musculus; experiment: Analgesic activity in ICR mouse assessed as pain threshold variation at 0.13 mmol/kg, ip after 150 mins by tail flick test; assay type: functional; how it was run: as §1
[6] = test system: Mus musculus; experiment: Effect on bleeding time in ICR mouse tail at 1.3 mmol/kg, ip after 5 mins; assay type: functional
How it was run: (§2)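 Mice given 1.30 mmol/kg body weight. Tail bleeding time measured before dosing and at 5, 15, 30 and 60 min after dosing. Saline as vehicle control.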

[7] = test system: Mus musculus; experiment: Effect on bleeding time in ICR mouse tail at 1.3 mmol/kg, ip after 15 mins; assay type: functional; how it was run: as §2
[8] = test system: Mus musculus; experiment: Effect on bleeding time in ICR mouse tail at 1.3 mmol/kg, ip after 30 mins; assay type: functional; how it was run: as §2
[9] = test system: Mus musculus; experiment: Effect on bleeding time in ICR mouse tail at 1.3 mmol/kg, ip after 60 mins; assay type: functional; how it was run: as §2
[10] = test system: Aorta; experiment: Vasorelaxant activity in rat aortic strips assessed as inhibition of noradrenaline-induced vasoconstriction at 500 umol/l; assay type: functional; set-up: scale not given: the % may be the effect or the level left
[11] = test system: Aorta; experiment: Vasorelaxant activity in rat aortic strips assessed as inhibition of noradrenaline-induced vasoconstriction at 100 umol/l; assay type: functional; set-up: scale not given: the % may be the effect or the level left
[12] = test system: Aorta; experiment: Vasorelaxant activity in rat aortic strips assessed as inhibition of noradrenaline-induced vasoconstriction at 20 umol/l; assay type: functional; set-up: scale not given: the % may be the effect or the level left
[13] = test system: Mus musculus; experiment: Analgesic activity in ICR mouse assessed as pain threshold variation at 0.013 mmol/kg, ip after 30 mins by tail flick test; assay type: functional, organism-based; how it was run: as §1
[14] = test system: Mus musculus; experiment: Analgesic activity in ICR mouse assessed as pain threshold variation at 0.013 mmol/kg, ip after 60 mins by tail flick test; assay type: functional, organism-based; how it was run: as §1
[15] = test system: Mus musculus; experiment: Analgesic activity in ICR mouse assessed as pain threshold variation at 0.013 mmol/kg, ip after 90 mins by tail flick test; assay type: functional, organism-based; how it was run: as §1
[16] = test system: Mus musculus; experiment: Analgesic activity in ICR mouse assessed as pain threshold variation at 0.013 mmol/kg, ip after 120 mins by tail flick test; assay type: functional, organism-based; how it was run: as §1
[17] = test system: Mus musculus; experiment: Analgesic activity in ICR mouse assessed as pain threshold variation at 0.013 mmol/kg, ip after 150 mins by tail flick test; assay type: functional, organism-based; how it was run: as §1
[18] = test system: Mus musculus; experiment: Analgesic activity in ICR mouse assessed as pain threshold variation at 0.0013 mmol/kg, ip after 30 mins by tail flick test; assay type: functional, organism-based; how it was run: as §1
[19] = test system: Mus musculus; experiment: Analgesic activity in ICR mouse assessed as pain threshold variation at 0.0013 mmol/kg, ip after 60 mins by tail flick test; assay type: functional, organism-based; how it was run: as §1
[20] = test system: Mus musculus; experiment: Analgesic activity in ICR mouse assessed as pain threshold variation at 0.0013 mmol/kg, ip after 90 mins by tail flick test; assay type: functional, organism-based; how it was run: as §1
[21] = test system: Mus musculus; experiment: Analgesic activity in ICR mouse assessed as pain threshold variation at 0.0013 mmol/kg, ip after 120 mins by tail flick test; assay type: functional, organism-based; how it was run: as §1
[22] = test system: Mus musculus; experiment: Analgesic activity in ICR mouse assessed as pain threshold variation at 0.0013 mmol/kg, ip after 150 mins by tail flick test; assay type: functional, organism-based; how it was run: as §1

SMILES | Activity [1] | Activity [2] | Activity [3] | Activity [4] | Activity [5] | TIME [6] [h] | TIME [7] [h] | TIME [8] [h] | TIME [9] [h] | Activity [10] [%] | Activity [11] [%] | Activity [12] [%] | further results
CC1(C)N=C(c2ccc(Cl)cc2Cl)N([O])C1(C)C | 39.6 | 63.3 | 48.4 | 30.5 | 14.8 | 0.0329 | 0.033 | 0.0326 | 0.0327 | 34.8 | 23 | 6.86 | –
CC1(C)N=C(c2ccc(O)cc2)N([O])C1(C)C | 55.7 | 70.8 | 75.9 | 55.5 | 29.9 | 0.0328 | 0.0325 | 0.0326 | 0.0327 | 8.71 | 7.66 | 5.36 | –
Cc1ccc(C2=NC(C)(C)C(C)(C)N2[O])cc1 | 40.2 | 53.6 | 43.7 | 35.2 | 25.5 | 0.0327 | 0.0324 | 0.0328 | 0.0328 | 31.8 | 20 | 7 | –
COc1cc(C2=NC(C)(C)C(C)(C)N2[O])ccc1O | 54.2 | 42.9 | 66.3 | 43.2 | 40.9 | 0.0327 | 0.0323 | 0.0327 | 0.0329 | 6.55 | 6.09 | 5.98 | –
CC1(C)N=C(c2ccc3c(c2)OCO3)N([O])C1(C)C | 52.8 | 65 | 74 | 58.3 | 25.4 | 0.0326 | 0.0324 | 0.0328 | 0.0324 | 37.4 | 24.5 | 8.1 | –
CC1(C)N=C(c2ccc([N+](=O)[O-])cc2)N([O])C1(C)C | 56.5 | 60.5 | 58 | 35.9 | 52.3 | 0.0332 | 0.0331 | 0.0329 | 0.033 | 36.5 | 24.4 | 7.36 | –
CC1(C)N=C(c2ccc(Br)cc2)N([O])C1(C)C | 41.3 | 35.6 | 59.8 | 60 | 76.5 | 0.0324 | 0.0326 | 0.0324 | 0.0326 | 34.8 | 23 | 6.89 | –
CC1(C)N=C(c2ccccc2O)N([O])C1(C)C | 48.6 | 45.4 | 64.2 | 70.2 | 62.2 | 0.0324 | 0.0329 | 0.0325 | 0.0324 | 20.3 | 13.4 | 6.01 | –
COc1ccc(C2=NC(C)(C)C(C)(C)N2[O])cc1O | 33.1 | 48.2 | 48.4 | 56.4 | 59.8 | 0.0326 | 0.0325 | 0.0328 | 0.0326 | 16.6 | 11 | 5.36 | –
CC1(C)N=C(c2cccc([N+](=O)[O-])c2)N([O])C1(C)C | 49.8 | 66.4 | 47.4 | 43.5 | 41.8 | 0.0329 | 0.0324 | 0.0327 | 0.0328 | 34.3 | 22.1 | 6.72 | –
CC1(C)N=C(c2cccc(O)c2)N([O])C1(C)C | 49.6 | 50.3 | 54 | 72.7 | 70.8 | 0.033 | 0.0326 | 0.0331 | 0.0326 | 35.7 | 23 | 7.06 | Activity [13]: 35.7; Activity [14]: 37.8; Activity [15]: 42.8; Activity [16]: 59.9; Activity [17]: 52.1; Activity [18]: 24.2; Activity [19]: 25.6; Activity [20]: 30.7; Activity [21]: 35.2; Activity [22]: 33.5
COc1ccc(C2=NC(C)(C)C(C)(C)N2[O])c(OC)c1 | 42 | 59.7 | 62.5 | 71.2 | 32.4 | 0.0331 | 0.0324 | 0.0327 | 0.0328 | 37.1 | 24 | 7.33 | –
CC1(C)N=C(c2ccccc2)N(O)C1(C)C | 40.6 | 36.99 | 34 | 32.14 | 33.48 | – | – | – | – | 17.25 | 11.04 | 5.44 | Time [6]: 118.2 s; Time [7]: 117.4 s; Time [8]: 119.3 s; Time [9]: 118.2 s
COc1ccc(C2=NC(C)(C)C(C)(C)N2[O])cc1OC | 44.9 | 60.2 | 59.5 | 78.4 | 55.6 | 0.0329 | 0.033 | 0.0332 | 0.0335 | 33.7 | 22.3 | 6.66 | –
CC1(C)N=C(c2ccc(Cl)c(Cl)c2)N([O])C1(C)C | 50.6 | 72.8 | 55.7 | 28.8 | 27 | 0.0334 | 0.0331 | 0.0331 | 0.033 | 34.4 | 22.7 | 6.74 | –
CC1(C)N=C(c2ccccc2F)N([O])C1(C)C | 62.2 | 67.8 | 63.3 | 62 | 86.8 | 0.0331 | 0.0329 | 0.0328 | 0.0326 | 23.4 | 14.9 | 5 | Activity [13]: 49.3; Activity [14]: 51.3; Activity [15]: 50.7; Activity [16]: 49.8; Activity [17]: 64.5; Activity [18]: 31.3; Activity [19]: 33.5; Activity [20]: 31.8; Activity [21]: 30.4; Activity [22]: 44.5
CN(C)c1ccc(C2=NC(C)(C)C(C)(C)N2[O])cc1 | 30.4 | 35.5 | 36.2 | 34.3 | 27.9 | 0.0331 | 0.033 | 0.0329 | 0.0327 | 40 | 26 | 8.02 | –
COc1ccc(C2=NC(C)(C)C(C)(C)N2[O])cc1 | 35.3 | 103 | 99.3 | 68.7 | 53 | 0.0327 | 0.0324 | 0.0331 | 0.0331 | 35.1 | 23.1 | 6.88 | Activity [13]: 25; Activity [14]: 89.7; Activity [15]: 82.5; Activity [16]: 50.2; Activity [17]: 34.4; Activity [18]: 14.9; Activity [19]: 55.2; Activity [20]: 50.5; Activity [21]: 38.4; Activity [22]: 22.6
CC1(C)N=C(c2ccccc2[N+](=O)[O-])N([O])C1(C)C | 38.4 | 66.9 | 57.2 | 23.4 | 19.7 | 0.0326 | 0.0327 | 0.0326 | 0.0324 | 35.6 | 20.4 | 6.98 | –
CC1(C)N=C(c2ccc(Cl)cc2)N([O])C1(C)C | 59.3 | 66.3 | 61.7 | 50.8 | 84.5 | 0.0331 | 0.0326 | 0.0328 | 0.0326 | 36.6 | 23.8 | 7.19 | –
